One series has as its system Hepatitis C virus. Kind of series: Antiviral activity against Hepatitis C virus genotype 1b infected in human HBI10A cells assessed as inhibition of viral replication in presence of 10% FBS. Type of series: functional, organism-based, Hepacivirus hominis. Put shortly:
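HBI10A hepatoma cells stably carrying a genotype 1b subgenomic bicistronic HCV replicon; EC50 measured in the presence of 10% fetal bovine serum; mean of ≥3 experiments, SD within 20%.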

Series [1] is described as follows: Inhibition of Hepatitis C virus NS5B polymerase. Further details: species or system Hepacivirus hominis; call rule not given here. Put shortly: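 Nucleoside triphosphates tested in an NS5B polymerization assay on a heteromeric RNA template; IC50 given as mean of ≥3 experiments, SD within 20%.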
Series [2] can be described thus: Inhibition of human DNA polymerase alpha.
Series [3] in a line: Inhibition of human DNA polymerase beta.
Series [4] can be described thus: Inhibition of human DNA polymerase gamma.
Series [5] can be described thus: Prodrug activation in hamsters liver assessed as NTP formation at 10 mg/kg. Type of series: organism-based. To be noted: cricetinae, in vivo. Further details: dose 10 mg/kg. Put shortly: (§1)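 Prodrug dosed at 10 mg/Kg in hamster; liver analysed for NTP and NMP species.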
A short description of series [6]: Prodrug activation in hamsters liver assessed as NMP formation at 10 mg/kg. The settings on record: cricetinae, in vivo. Type of series: organism-based. Further details: dose 10 mg/kg. In short, it runs like this:
as §1

Series [7] can be described thus: Oral bioavailability in Wistar Han rat at 1 mg/kg. Type of series: ADME, organism-based. The settings on record: in vivo. In short, it runs like this: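 Pharmacokinetics in Wistar Han rats after 1 mg/Kg given intravenously and orally; parent nucleoside followed in plasma to derive clearance, volume of distribution and oral bioavailability (F).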
The test system of series [8] is Liver. The series is described as follows: Drug uptake in Wistar Han rat liver assessed as nucleotide triphosphate level per gram of tissue at 20 mg/kg, iv measured after 3 hrs. Type of series: ADME, organism-based. To be noted: in vivo. Further details: dose 20 mg/kg, route intravenous. Put shortly:
(§2)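 Wistar Han rats given 20 mg/Kg intravenously; NTP in liver measured up to 12 h after dosing, at 3, 6 and 12 h (nmol/g); parent nucleoside measured in plasma, and liver NTP/plasma nucleoside ratio computed at each timepoint.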

Series [9] relates to Liver. Kind of series: Drug uptake in Wistar Han rat liver assessed as nucleotide triphosphate level per gram of tissue at 20 mg/kg, iv measured after 6 hrs. Further details: dose 20 mg/kg, route intravenous. Type of series: ADME, organism-based. To be noted: in vivo. Put shortly:
as §2

Series [10] relates to Liver. The series is described as follows: Drug uptake in Wistar Han rat liver assessed as nucleotide triphosphate level per gram of tissue at 20 mg/kg, iv measured after 12 hrs. Type of series: ADME, organism-based. Further details: dose 20 mg/kg, route intravenous. The settings on record: in vivo. In short, it runs like this: as §2
Another series has as its system Nucleic Acid. The series is described as follows: Ratio of drug level in nucleotide triphosphate level in liver to parent compound level in plasma in Wistar Han rat at 20 mg/kg, iv measured after 3 to 12 hrs. To be noted: in vivo. Type of series: ADME, organism-based. Further details: dose 20 mg/kg, route intravenous. Put shortly:
as §2

Series [11] concerns Liver. The series is described as follows: Drug uptake in Wistar Han rat liver assessed as nucleotide triphosphate level per gram of tissue at 20 mg/kg, po measured after 12 hrs. Further details: dose 20 mg/kg, route oral. The settings on record: in vivo. Type of series: ADME, organism-based. Put shortly: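 Wistar Han rats dosed orally at 20 mg/Kg; NTP in liver measured 12 h after dosing, in nmol/g.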

`Cc1noc(-c2cn([C@@H]3O[C@H](CO)[C@@H](O)[C@@]3(C)O)c3ncnc(N)c23)n1`: the EC50 with Hepatitis C virus came out at 42 µM. `C[C@@]1(O)[C@H](O)[C@@H](COP(=O)(O)OP(=O)(O)OP(=O)(O)O)O[C@H]1n1cc(-c2cn[nH]c2)c2c(N)ncnc21` had an IC50 in [1] of 8400 nM. In the case of `CCOC(=O)[C@@H](C)NP(=O)(OC[C@H]1O[C@@H](n2cc(-c3ccn[nH]3)c3c(N)ncnc32)[C@](C)(O)[C@@H]1O)Oc1ccccc1` (stereo partly drawn), the EC50 in the series on Hepatitis C virus was determined as 1.8 µM.

For `C[C@@]1(O)[C@H](O)[C@@H](COP(=O)(O)OP(=O)(O)OP(=O)(O)O)O[C@H]1n1cc(-c2nnco2)c2c(N)ncnc21`, the half-maximal inhibitory concentration (IC50) in series [1] is more than 95000 nM. For `C[C@@]1(F)[C@H](O)[C@@H](CO)O[C@H]1n1cc(-c2ncco2)c2c(N)ncnc21`, the concentration giving a half-maximal response (EC50) with Hepatitis C virus came out at 37 µM. The same measure, in the same setting: to `C[C@@]1(O)[C@H](O)[C@@H](CO)O[C@H]1n1cc(-c2nnco2)c2c(N)ncnc21` belongs 46 µM. Consider `Cn1cc(-c2cn([C@@H]3O[C@H](CO)[C@@H](O)[C@@]3(C)O)c3ncnc(N)c23)nn1`, for which, in the series with Hepatitis C virus, the EC50 stood at 42 µM. `Cc1noc(-c2cn([C@@H]3O[C@H](COP(=O)(O)OP(=O)(O)OP(=O)(O)O)[C@@H](O)[C@@]3(C)O)c3ncnc(N)c23)n1` registered a half-maximal inhibitory concentration (IC50) in [1] of 8400 nM. Take `C[C@@]1(F)[C@H](O)[C@@H](CO)O[C@H]1n1cc(-c2ncon2)c2c(N)ncnc21`: the EC50 in the series with Hepatitis C virus was found to be 41 µM. Compound `C[C@@]1(F)[C@H](O)[C@@H](COP(=O)(O)OP(=O)(O)OP(=O)(O)O)O[C@H]1n1cc(-c2ncon2)c2c(N)ncnc21` showed an IC50 in [1] of 400 nM. Turning to `C[C@@]1(F)[C@H](O)[C@@H](COP(=O)(O)OP(=O)(O)OP(=O)(O)O)O[C@H]1n1cc(-c2ccn[nH]2)c2c(N)ncnc21`, the IC50 is 70 nM in [1], more than 10 µM in [2], more than 10 µM in series [3] and more than 10 µM in series [4].

Turning to `C[C@@]1(O)[C@H](O)[C@@H](CO)O[C@H]1n1cc(-c2ncco2)c2c(N)ncnc21`, in the series on Hepatitis C virus, the 50% effective concentration (EC50) came out at 7.8 µM. `CCOC(=O)[C@@H](C)NP(=O)(OC[C@H]1O[C@@H](n2cc(-c3ccn[nH]3)c3c(N)ncnc32)[C@](C)(F)[C@@H]1O)Oc1ccccc1` (stereo partly drawn): in the series on Hepatitis C virus, the EC50 was more than 50 µM. Moreover, the values for the Drug metabolism result in series [5] and in series [6] were “Not Active” and “Active”, respectively.

As for `C[C@@]1(O)[C@H](O)[C@@H](CO)O[C@H]1n1cc(-c2cc[nH]n2)c2c(N)ncnc21`, the concentration for a half-maximal effect (EC50) in the series with Hepatitis C virus was more than 100 µM. The same measure, in the same setting: to `C[C@@]1(O)[C@H](O)[C@@H](CO)O[C@H]1n1cc(-c2ncccn2)c2c(N)ncnc21` belongs more than 100 µM. In the case of `C[C@@]1(O)[C@H](O)[C@@H](CO)O[C@H]1n1cc(-c2ncon2)c2c(N)ncnc21`, the EC50 with Hepatitis C virus came out at 1.9 µM. This compound displayed a bioavailability in series [7] of 14.7%. The Drug uptake was 11.9 nmol/g in the series with Liver [8], 3.9 nmol/g in the series with Liver [9], 0.5 nmol/g with Liver [10] and 0.4 nmol/g in the series on Liver [11]. The Ratio in the series with Nucleic Acid amounted to 20. In [1], `C[C@@]1(O)[C@H](O)[C@@H](COP(=O)(O)OP(=O)(O)OP(=O)(O)O)O[C@H]1n1ccc2c(N)ncnc21` registered an IC50 of 100 nM. `C[C@@]1(O)[C@H](O)[C@@H](COP(=O)(O)OP(=O)(O)OP(=O)(O)O)O[C@H]1n1cc(-c2ncon2)c2c(N)ncnc21`: the half-maximal inhibitory concentration (IC50) was 500 nM in series [1], more than 10 µM in series [2], more than 10 µM in [3] and more than 10 µM in series [4].

In the case of `Cn1cc(-c2cn([C@@H]3O[C@H](COP(=O)(O)OP(=O)(O)OP(=O)(O)O)[C@@H](O)[C@@]3(C)O)c3ncnc(N)c23)nn1`, in [1], the IC50 turned out to be 8400 nM.

Take `C[C@@]1(O)[C@H](O)[C@@H](COP(=O)(O)OP(=O)(O)OP(=O)(O)O)O[C@H]1n1cc(-c2ncco2)c2c(N)ncnc21`: in series [1], it took 500 nM to reach half-maximal inhibition (IC50). For `C[C@@]1(F)[C@H](O)[C@@H](CO)O[C@H]1n1cc(-c2ccn[nH]2)c2c(N)ncnc21`, the EC50 in the series with Hepatitis C virus was 35 µM. Turning to `C[C@@]1(F)[C@H](O)[C@@H](COP(=O)(O)OP(=O)(O)OP(=O)(O)O)O[C@H]1n1cc(-c2ncco2)c2c(N)ncnc21`, in [1], half-maximal inhibition (IC50) was put at 300 nM. For `C[C@@]1(O)[C@H](O)[C@@H](CO)O[C@H]1n1ccc2c(N)ncnc21` [BETA-2'-C-METHYL-7-DEAZA-ADENOSINE], in the series with Hepatitis C virus, the half-maximal effective concentration (EC50) amounted to 0.3 µM. In series [1], `C[C@@]1(O)[C@H](O)[C@@H](COP(=O)(O)OP(=O)(O)OP(=O)(O)O)O[C@H]1n1cc(-c2ncccn2)c2c(N)ncnc21` registered a half-maximal inhibitory concentration (IC50) of 12000 nM. For `C[C@@]1(O)[C@H](O)[C@@H](CO)O[C@H]1n1cc(-c2cn[nH]c2)c2c(N)ncnc21`, the EC50 in the series on Hepatitis C virus was determined as 30 µM. On to `C[C@@]1(O)[C@H](O)[C@@H](COP(=O)(O)OP(=O)(O)OP(=O)(O)O)O[C@H]1n1cc(-c2cc[nH]n2)c2c(N)ncnc21`, for which the IC50 in series [1] is 100 nM; in series [2], more than 10 µM; in series [3], more than 10 µM; in series [4], more than 10 µM.
